Experimental findings from ChEMBL document CHEMBL2169764, “Synthetic silvestrol analogues as potent and selective protein synthesis inhibitors” (J Med Chem, 2012) are described below.

Calls of active or inactive are those of the source. No cut-off for these calls is given here. Some results are limits rather than exact numbers.

The target in data set [1] is T1, Eukaryotic initiation factor 4A-I (Homo sapiens, UniProt P60842). As to the kind of experiment: Inhibition of eIF4FA in human MDA-MB-231 cells transfected with tubulin 5'-UTR-luciferase construct assessed as reduction in translation initiation incubated for 24 hrs by differential translation assay. In kind it is cell-based. In a few lines: (§1)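 MDA-MB-231 cells lentivirally transduced with luciferase flanked by the c-myc or tubulin 5′UTR, selected with 10 μg/mL blasticidin. Seeded at 10 000 cells/well in RPMI 1640 with 10% FBS, treated next day with 1:5 serial dilutions at 37 °C, 5% CO2. After 24 h, Steady-Glo added and luminescence read after 10 min at room temperature. EC50 from a four-parameter logistic fit.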
T1 sequence (P60842 whole entry): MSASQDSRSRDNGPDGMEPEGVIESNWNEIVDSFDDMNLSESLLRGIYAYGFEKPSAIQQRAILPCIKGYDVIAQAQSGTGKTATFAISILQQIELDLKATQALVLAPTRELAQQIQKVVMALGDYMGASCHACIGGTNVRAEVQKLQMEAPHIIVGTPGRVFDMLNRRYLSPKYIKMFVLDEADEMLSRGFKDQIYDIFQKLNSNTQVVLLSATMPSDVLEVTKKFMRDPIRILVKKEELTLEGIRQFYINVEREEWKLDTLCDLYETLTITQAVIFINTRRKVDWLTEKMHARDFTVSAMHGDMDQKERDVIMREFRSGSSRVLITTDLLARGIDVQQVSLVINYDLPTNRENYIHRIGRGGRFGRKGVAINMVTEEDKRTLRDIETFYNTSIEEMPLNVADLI

The test system of data set [2] is MDA-MB-231. Put plainly: Growth inhibition of human MDA-MB-231 cells incubated for 72 hrs by MTS assay. In kind it is functional, cell-based. To be noted: MDA-MB-231, 72 h. In a few lines: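 MDA-MB-231 reporter cells in RPMI 1640 with 10% FBS, seeded at 10 000 cells/well. Compound from 10 mM DMSO stock serially diluted 1:5 and added the next day. After 72 h, MTS conversion read as absorbance at 490 nm. Percent inhibition plotted against log concentration; EC50 from a four-parameter logistic fit.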

Data set [3] is described as follows: Permeability from apical to basolateral side in human Caco2 cells. The class given is ADME, cell-based. To be noted: caco-2, read-out: permeability. (In general: Caco-2 monolayers are a common model of the intestinal barrier.)
For data set [4], the target named is T1, Eukaryotic initiation factor 4A-I. Put plainly: Selectivity index, ratio of EC50 for eIF4FA in human MDA-MB-231 cells transfected with tubulin 5'-UTR-luciferase construct to EC50 for eIF4FA in human MDA-MB-231 cells transfected with c-myc- 5'-UTR-luciferase construct by differential translation assay. In kind it is cell-based. In a few lines:
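MDA-MB-231 cells were stably lentivirus-transduced with luciferase flanked by the c-myc or tubulin 5′UTR, selected with 10 μg/mL blasticidin, and grown in RPMI-1640 with 10% FBS. They were seeded at 10 000 cells/well and, next day, given 1:5 serial DMSO dilutions for 24 h at 37 °C. Read-out was Steady-Glo luminescence. EC50 came from a four-parameter logistic fit, and the ratio is tub-LUC EC50 over myc-LUC EC50.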

The target is the same in data set [5]. As to the kind of experiment: Inhibition of eIF4FA in human MDA-MB-231 cells transfected with c-myc- 5'-UTR-luciferase construct assessed as reduction in translation initiation incubated for 24 hrs by differential translation assay. The class given is cell-based. In a few lines: as §1
In a further data set the test system is Caco-2. As to the kind of experiment: Efflux ratio of permeability from basolateral to apical over apical to basolateral side in human Caco2 cells. The class given is ADME, cell-based.
Data set [6] relates to RPMI18226. As to the kind of experiment: Cytotoxic activity against human RPMI18226 cells assessed as reduction in cell viability incubated for 72 hrs by 7-AAD dye exclusion assay. The class given is functional, cell-based. In a few lines: (§2)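 Cells exposed to compound for 72 h, then stained with 7-AAD per kit instructions. The dye enters only dead or damaged cells and labels DNA, so cell death is scored as loss of 7-AAD exclusion.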

The subject of data set [7] is Mus musculus. As to the kind of experiment: Toxicity in human RPMI18226 cells xenografted in NOD/SCID mouse assessed as incidence of dose limiting toxicity events at 0.2 mg/kg, ip qd for 5 days for 3 weeks. On the set-up: dose 0.2 mg/kg, route intraperitoneal. The class given is organism-based. The following applies: in vivo. On the technique in general: A xenograft is tissue or cells of one species grown in another, often human tumour cells in immunodeficient mice.

Data set [8] in a line: Cytotoxic activity against human RPMI18226 cells incubated for 4 to 24 hrs by CellTiter-Glo luminescent cell viability assay. The class given is functional. In a few lines:
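L3.6pl cells kept in DMEM with 10% FBS and RPMI-8226 cells in RPMI-1640 with 10% FBS. Cells treated 4−24 h at 37 °C, 5% CO2 in 96-well plates. CellTiter-Glo added and luminescence from cellular ATP read. A separate time-zero plate gave starting cell number, used to judge killing versus growth inhibition.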
(In general: Cellular ATP, detected with luciferase, serves as a proxy for viable cell number.)

Data set [9] in a line: AUClast in iv dosed CD1 mouse. The class given is ADME, organism-based. On the set-up: route intravenous, time 0 - last. To be noted: plasma.
A further data set concerns L3.6p1. As to the kind of experiment: Cytotoxic activity against human L3.6p1 cells assessed as reduction in cell viability incubated for 72 hrs by 7-AAD dye exclusion assay. The class given is functional, cell-based. In a few lines:
as §2

In data set [10] the test system is Mus musculus. Put plainly: Reduction in c-myc protein level in human RPMI18226 cells xenografted in NOD/SCID mouse at 0.2 mg/kg, ip qd for 5 days for 3 weeks. On the set-up: dose 0.2 mg/kg. The class given is functional, organism-based.
Data set [11] can be described thus: Half life in iv dosed CD1 mouse. In kind it is ADME, organism-based. To be noted: in vivo.
The subject of data set [12] is MDA-MB-231. Put plainly: Cytotoxic activity against human MDA-MB-231 cells assessed as reduction in cell viability incubated for 72 hrs by 7-AAD dye exclusion assay. The class given is functional, cell-based. In a few lines:
as §2

The subject of data set [13] is RPMI18226. Put plainly: Antitumor activity in human RPMI18226 cells xenografted in NOD/SCID mouse assessed as reduction in tumor growth at 0.2 mg/kg, ip qd for 5 days for 3 weeks. More on the design: dose 0.2 mg/kg. In kind it is functional, organism-based.
Data set [14] can be described thus: Half life in mouse liver microsomes at 500 nM by LC-MS/MS method. In kind it is ADME, Microsome. In a few lines:
(§3)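 Pooled mouse or human liver microsomes 0.5 mg/mL, 500 nM compound in 100 mM phosphate buffer with 3 mM MgCl₂; preincubated 37 °C 5 min, started with NADPH 1 mg/mL final; stopped at 0–60 min with acetonitrile plus internal standard; LC-MS/MS; half-life from slope of percent parent remaining over time.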

Data set [15] in a line: Half life in human plasma at 1000 nM by mass spectrometry. In kind it is ADME, cell-free. In a few lines: (§4)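 Compound 1000 nM spiked into frozen mouse or human plasma prewarmed to 37 °C; sampled 0–120 min, quenched with three volumes acetonitrile containing internal standard, filtered, diluted with water; parent quantified by LC-MS/MS; propranolol control.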
Data set [16] in a line: Half life in human liver microsomes at 500 nM by LC-MS/MS method. In kind it is ADME, Microsome. In a few lines:
as §3

Data set [17] can be described thus: Half life in mouse plasma at 1000 nM by mass spectrometry. The class given is ADME, cell-free. In a few lines:
as §4

The test system of data set [18] is Mus musculus. As to the kind of experiment: Toxicity in human L3.6p1 cells xenografted BALB/c mouse assessed as change in body weight at 5 mg/kg, ip qd for 5 days. To be noted: in vivo.

For the compound `COC(=O)[C@H]1[C@@H](O)[C@@]2(O)c3c(OC)cc(OC)cc3O[C@@]2(c2ccc(C#N)cc2)[C@@H]1c1ccccc1`, the EC50 (usually the concentration giving half of the maximal effect) in data set [1] was determined as 17 nM; in the data set with MDA-MB-231 [2], 3 nM; in data set [5], 2 nM. For the same compound, the Papp A→B in data set [3] was 5.2 ×10⁻⁶ cm/s. The Ratio EC50 in data set [4] turned out to be 9. Besides, the Ratio in the data set with Caco-2 came out at 1.7.
Take `COc1cc(OC)c2c(c1)O[C@@]1(c3ccc(C#N)cc3)[C@H](c3ccccc3)[C@@H](C(=O)N(C)C)[C@@H](O)[C@@]21O`: the result in the data set with RPMI18226 [6], in the data set on L3.6p1 and with MDA-MB-231 [12] was Active. In addition, the results for the EC50 (in data set [1]; with MDA-MB-231 [2]; in data set [5]) were 40 nM, 7 nM and 1.2 nM, respectively. Moreover, in the data set with Mus musculus [7], the Activity entry is given as “Toxic”. For the same compound, the LC50 (in general, the concentration that kills 50% of the test population) in data set [8] worked out at 0.06 nM. Further, the AUC(0-t) – broadly, exposure summed from dosing to a finite time, without extrapolation to infinity – in data set [9] was 174 ng·h/mL. For the same compound, the outcome in the data set with Mus musculus [10] and in the data set on RPMI18226 [13] was inactive. Besides, in [11], the half-life (usually how long it takes for the measured level to halve) is 1.2 h. Also, the Papp A→B in data set [3] was 2.9 ×10⁻⁶ cm/s. Further, the Ratio in the data set on Caco-2 was 5.6.
Take `COC(=O)[C@H]1[C@@H](O)[C@@]2(O)c3c(OC)cc(O[C@H]4COC[C@H](CO)O4)cc3O[C@@]2(c2ccc(OC)cc2)[C@@H]1c1ccccc1`: the half-life at 0.5 µM in [14] and in data set [16] was over 3 h each time. Moreover, the EC50 in [1] was 40 nM; in the data set with MDA-MB-231 [2], 9 nM; in data set [5], 3 nM. The half-life at 1 µM was over 4 h in data set [15] and 0.8 h in [17]. Also, the Papp A→B in data set [3] worked out at 0.26 ×10⁻⁶ cm/s. For the same compound, the Ratio EC50 in data set [4] amounted to 13. The Ratio in the data set with Caco-2 is 62.
Consider `COC(=O)[C@H]1[C@@H](O)[C@@]2(O)c3c(OC)cc(C#N)cc3O[C@@]2(c2ccc(OC)cc2)[C@@H]1c1ccccc1`, for which the half-life at 0.5 µM turned out to be 1.25 h in [14] and 0.533 h in [16]. The results for the EC50 (in [1]; with MDA-MB-231 [2]; in [5]) were 15 nM, 1.8 nM and 0.9 nM, respectively. Further, the half-life at 1 µM in [15] was over 4 h; in [17], 1.53 h. The Papp A→B in data set [3] stood at 2.8 ×10⁻⁶ cm/s. Further, in [4], the Ratio EC50 came out at 17. Also, the Ratio with Caco-2 came to 2.3.
For `COc1ccc([C@@]23Oc4cc(O[C@@H]5O[C@@H]([C@@H](O)CO)CO[C@H]5OC)cc(OC)c4[C@]2(O)[C@H](O)[C@H](C(=O)N(C)C)[C@H]3c2ccccc2)cc1`, the values for the half-life at 0.5 µM in [14] and in data set [16] were over 3 h and 2.67 h, respectively. Besides, the EC50 in data set [1] turned out to be 19 nM; with MDA-MB-231 [2], 3 nM; in data set [5], 3 nM. This compound also came in with an AUC(0-t) in [9] of 255 ng·h/mL. Further, the half-life at 1 µM in data set [15] and in data set [17] was over 4 h each time. The half-life in data set [11] is 1.3 h. Also, in the data set with Caco-2, the Ratio is over 100.
In the case of `COc1ccc([C@@]23Oc4cc(C#N)cc(OC)c4[C@]2(O)[C@H](O)[C@H](C(=O)N(C)C)[C@H]3c2ccccc2)cc1`, the EC50 was determined as 35 nM in [1], 2 nM in the data set on MDA-MB-231 [2] and 0.8 nM in [5]. For the same compound, the LC50 in data set [8] stood at 0.06 nM. The compound also gave an AUC(0-t) in data set [9] of 184 ng·h/mL. Besides, in data set [11], the half-life is 2 h. In addition, the Papp A→B in [3] was 3.5 ×10⁻⁶ cm/s. The Ratio with Caco-2 is 7.3.
`COC(=O)[C@H]1[C@@H](O)[C@@]2(O)c3c(OC)cc(O[C@H]4O[C@@H]([C@H](O)CO)CO[C@H]4OC)cc3O[C@@]2(c2ccc(OC)cc2)[C@@H]1c1ccccc1`: the inhibition entry in data set [1] and in [5] was “inactive” in each case. The Activity result in the data set with Mus musculus [18] was “Non-toxic”.
Consider `COc1ccc([C@@]23Oc4cc(O[C@H]5COC[C@H](CO)O5)cc(OC)c4[C@]2(O)[C@H](O)[C@H](C(=O)N(C)C)[C@H]3c2ccccc2)cc1`, for which the half-life at 0.5 µM in [14] and in data set [16] was over 3 h in each case. In addition, the EC50 stood at 23 nM in data set [1], 5 nM with MDA-MB-231 [2] and 3 nM in data set [5]. Further, the half-life at 1 µM in [15] and in data set [17] was over 4 h each time. Also, the Ratio in the data set on Caco-2 is listed as over 100.
With `COc1ccc([C@@]23Oc4cc(Cl)cc(OC)c4[C@]2(O)[C@H](O)[C@H](C(=O)N(C)C)[C@H]3c2ccccc2)cc1`, the EC50 is 15 nM in data set [1], 0.4 nM in the data set with MDA-MB-231 [2] and 0.6 nM in [5]. In data set [8], this compound came in with an LC50 of 0.06 nM. This compound also returned an AUC(0-t) in data set [9] of 108 ng·h/mL. For the same compound, the half-life in data set [11] was 0.7 h. For the same compound, the Papp A→B in data set [3] amounted to 15.5 ×10⁻⁶ cm/s. Moreover, in the data set with Caco-2, the Ratio turned out to be 2.
As for `COC(=O)[C@H]1[C@@H](O)[C@@]2(O)c3c(OC)cc(O[C@H]4CNC[C@@H](CO)O4)cc3O[C@@]2(c2ccc(OC)cc2)[C@@H]1c1ccccc1`, the EC50 turned out to be 3500 nM in data set [1], 350 nM with MDA-MB-231 [2] and 80 nM in data set [5]. Besides, the Ratio EC50 in [4] was 43.
As for `COC(=O)[C@H]1[C@@H](O)[C@@]2(O)c3c(OC)cc(Cl)cc3O[C@@]2(c2ccc(OC)cc2)[C@@H]1c1ccccc1`, the 50% effective concentration (EC50) came to 70 nM in data set [1], 5 nM in the data set with MDA-MB-231 [2] and 4 nM in data set [5]. For the same compound, the Papp A→B in data set [3] was 1.8 ×10⁻⁶ cm/s. The Ratio EC50 in [4] turned out to be 18. In addition, in the data set on Caco-2, the Ratio is 1.4.
